Compound activity deposited in PubChem BioAssay by Johns Hopkins Ion Channel Center.
TRPC6 inhibitor: mouse TRPC6 channel inhibition; Q61143; HEK293-TRPC6, membrane potential dye, ACh-evoked depolarization; active compounds read low; B-score at 10 µM; actives 1.1% (n = 310,000);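 active means B-score under library mean minus 3 SD, initial fluorescence not abnormally high, positive integrated signal ratio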;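 further: B-score derived from integrated fluorescence ratio over the kinetic read; more negative B-score means stronger inhibition of depolarization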
TRPC4 PAM: allosteric potentiators of mouse TRPC4 channel; AID 2227; HEK293 TRPC4beta/mu-opioid, DAMGO EC20, Fluo-4 Ca2+ flux; active compounds read high; actives 0.42% (n = 310,000); B-score at 10 µM;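 active means B-score of calcium response area above 5 SD of library B-scores, with initial fluorescence ratio within 5 SD of library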;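 further: B-score of integrated fluorescence ratio over time as area under calcium response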
Target sequence (Q9QUQ5 whole entry, looked up): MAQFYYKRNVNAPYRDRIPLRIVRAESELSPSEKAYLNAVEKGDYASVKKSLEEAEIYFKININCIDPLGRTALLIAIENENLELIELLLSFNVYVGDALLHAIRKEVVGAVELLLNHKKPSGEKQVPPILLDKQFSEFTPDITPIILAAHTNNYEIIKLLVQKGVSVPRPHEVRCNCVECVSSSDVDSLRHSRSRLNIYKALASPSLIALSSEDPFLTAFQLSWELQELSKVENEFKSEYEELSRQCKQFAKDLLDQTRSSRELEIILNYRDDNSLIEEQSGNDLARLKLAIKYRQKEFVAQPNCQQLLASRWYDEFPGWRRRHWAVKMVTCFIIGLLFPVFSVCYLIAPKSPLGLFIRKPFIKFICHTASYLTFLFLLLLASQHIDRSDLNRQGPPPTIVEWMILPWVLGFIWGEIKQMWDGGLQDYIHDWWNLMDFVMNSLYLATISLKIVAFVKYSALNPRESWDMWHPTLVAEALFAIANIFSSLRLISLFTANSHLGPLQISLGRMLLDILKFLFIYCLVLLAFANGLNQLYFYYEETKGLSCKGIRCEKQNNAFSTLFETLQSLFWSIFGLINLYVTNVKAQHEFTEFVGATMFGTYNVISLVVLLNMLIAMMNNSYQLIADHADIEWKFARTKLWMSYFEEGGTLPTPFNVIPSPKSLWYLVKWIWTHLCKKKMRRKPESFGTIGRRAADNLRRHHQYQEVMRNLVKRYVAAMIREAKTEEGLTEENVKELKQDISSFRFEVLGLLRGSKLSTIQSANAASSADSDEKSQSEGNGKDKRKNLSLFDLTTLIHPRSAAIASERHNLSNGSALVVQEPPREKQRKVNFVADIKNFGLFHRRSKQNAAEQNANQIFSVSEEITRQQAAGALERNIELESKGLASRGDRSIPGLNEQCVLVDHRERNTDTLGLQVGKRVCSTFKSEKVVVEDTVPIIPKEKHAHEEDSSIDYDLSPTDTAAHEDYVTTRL
TRPC4 block: TRPC4 (mouse) channel inhibition; HEK293 TRPC4beta/mu-opioid, DAMGO-evoked Fluo4 calcium flux; active compounds read low; B-score at 10 µM; actives 0.39% (n = 300,000); AID 2247;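 active means B-score over 3 SD under the library average, no early fluorescence shift, positive overall ratio signal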
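System: stable TRPC4beta/mu-opioid receptor HEK293 cells; Dosing: single-point compound dosing; Measured by: Fluo4 Ca2+ flux fluorescence; Read-out basis: per-well B score of integrated baseline-normalized Fluo4 ratio.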
TRPC6 activator: mouse TRPC6 channel activation; Q61143; HEK293-TRPC6 membrane potential dye fluorescence; active compounds read high; B-score at 10 µM; actives 0.13% (n = 310,000);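 active means B-score of the integrated fluorescence ratio above library mean plus 3 SD, and starting fluorescence ratio within library mean plus 5 SD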;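 further: higher score means more depolarization so channel activation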
TRPC4 agonist: opens the mouse TRPC4 cation channel. HEK293 TRPC4beta/mu-opioid, Fluo4 calcium fluorescence; active compounds read high. B-score at 10 µM. AID 2237. actives 0.49% (n = 310,000);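 active means B-score above 5 SD of library B-scores, and initial fluorescence ratio not above library mean plus 5 SD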;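 further: positive B-score marks a calcium rise read as TRPC4 activation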
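Assay system: HEK293 cells stably co-expressing mouse TRPC4beta and mu-opioid receptor / Timing: Fluo4 dye loading 45 min at room temperature, 110 s recording / Signal: Fluo4 calcium-sensitive dye fluorescence, kinetic, 1 Hz baseline / Read-out: integrated baseline-normalised fluorescence ratio, converted to per-well B score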
TRPC4 sel inh 2: mouse TRPC4 off-target activity of TRPC6 inhibitors, second screen; shares compounds with TRPC6 inhibitor; HEK293 TRPC4/MOR, membrane potential dye fluorescence; channel activated by saturating DAMGO dose; inhibition, % at 10 µM; actives 42% (n = 920); AID 2776;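 active means compounds whose fluorescence signal differed from control wells by over 3 SD, either direction, in both duplicate plates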
TRPC4 spec: tests whether TRPC6 inhibitors also affect mouse TRPC4; shares compounds with TRPC6 inhibitor; HEK293 TRPC4/mu-opioid, membrane potential fluorescence; activity change, negative = inhibition, % at 10 µM; actives 61% (n = 920); AID 2777;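 active means rise or fall in signal beyond 3 SD of buffer-only wells in both replicate plates, either sign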;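 further: integrated kinetic ratio of fluorescence range over baseline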
HEK293 MPD ctr 2-1: second counter-screen for TRPC6 inhibitors: parental HEK293 cells. signal change vs control, % at 10 µM. shares compounds with TRPC6 inhibitor. AID 2779. parental HEK293 membrane potential dye fluorescence; maximal acetylcholine challenge after compound addition. actives 31% (n = 920);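 active means membrane potential signal moving either way by over 3 SD of the maximum-effect control, in both duplicate plates, meaning non-specific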
HEK293 MPD ctr-1: counter-screen for TRPC6 inhibitors: effect in parental HEK293 cells | shares compounds with TRPC6 inhibitor | parental HEK293 membrane potential dye fluorescence | membrane potential signal change, % at 10 µM | actives 60% (n = 920);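 active means membrane potential signal shifting up or down by more than 3 SD of buffer-only wells, on both duplicate plates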
HEK293 MPD ctr-2: checks TRPC6 modulator effects in parental HEK293 cells; shares compounds with TRPC6 inhibitor; membrane potential dye fluorescence; membrane potential signal change, % at 10 µM; actives 51% (n = 2,400);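 active means membrane potential signal moves up or down beyond 5 SD from buffer-only wells, on both duplicate plates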
HEK293 MPD ctr 2-2: second counter-screen for TRPC6 modulators: effect in parental HEK293 cells | shares compounds with TRPC6 inhibitor | inhibition, % at 10 µM | AID 488926 | membrane potential dye fluorescence; after compound, maximal acetylcholine stimulation | actives 14% (n = 2,400);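 active means membrane potential signal drops by more than 5 SD from the mean control signal, in both duplicate plates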;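 further: plate controls were acetylcholine ECmax control wells for no effect and buffer only wells for full effect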
TRPC4 ctr mod: selectivity of TRPC6 modulators against mouse TRPC4; shares compounds with TRPC6 inhibitor; HEK293 TRPC4/mu-opioid, membrane potential fluorescence; percent change from control (negative = decrease, positive = increase), % at 10 µM; actives 69% (n = 2,400);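 active means membrane potential signal moved up or down beyond 5 SD of buffer control wells, in both duplicate plates, actives on both sides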;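 further: plate controls were assay buffer wells for no effect and DAMGO maximal-effect wells for full effect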
TRPC4 ctr inh 2: second check of whether TRPC6 modulators also affect mouse TRPC4; shares compounds with TRPC6 inhibitor; HEK293 TRPC4/mu-opioid, membrane potential dye fluorescence; stimulated with maximal-effect DAMGO; inhibition, % at 10 µM; actives 55% (n = 2,400); AID 488928;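 active means drop in membrane potential signal beyond 5 SD of the control wells in both duplicate plates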;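 further: TRPC4 counter screen for TRPC6 hits run under conditions tuned for TRPC6 not TRPC4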
TRPC6 block conf: mouse TRPC6 inhibitor confirmation; inhibition, % at 10 µM; shares compounds with TRPC6 inhibitor; AID 488960; actives 43% (n = 3,300); HEK293-TRPC6, membrane potential dye, ACh-evoked depolarization;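 active means fluorescence ratio falls more than 5 SD below the full-stimulation control mean, in both duplicate runs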;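 further: integrated fluorescence ratio of peak minus minimum over baseline after agonist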
TRPC6 act conf: mouse TRPC6 activator confirmation. shares compounds with TRPC6 inhibitor. HEK293-TRPC6 membrane potential dye fluorescence, FDSS. activation, % at 10 µM. actives 11% (n = 2,800);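 active means ratio signal rise beyond 5 SD above unstimulated control wells' mean, seen in both duplicate runs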;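 further: plate controls were buffer EC0 wells for no effect and acetylcholine ECmax response for full effect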
* marks the source's active call; other numbers are inactive results; i = inactive; . = not tested or not shown. Sampled rows, rich in hits. Any-hit rate of the full collection: about 2.3%.

SMILES	TRPC6 inhibitor	TRPC4 PAM	TRPC4 block	TRPC6 activator	TRPC4 agonist	HEK293 MPD ctr-2	HEK293 MPD ctr 2-2	TRPC4 ctr mod	TRPC4 ctr inh 2	TRPC6 block conf	TRPC6 act conf	others
Cc1cccc(OC(C)C(=O)N2CCCN(C)CC2)c1C (stereo not given)	i	i	i	i	i	.	.	.	.	.	.
COc1cc(NC2=Nc3cccc4cccc2c34)cc(OC)c1OC	-5.07*	i	i	i	i	i	i	i	32.5%*	i	i
O=C(N/C=C/n1cnc2cc(C(F)(F)F)ccc21)c1ccccc1F	i	i	.	i	i	.	.	.	.	.	.
O=C(O)c1cccnc1C(=O)N1CCc2c([nH]c3ccccc23)C1C(F)(F)F (stereo not given)	i	i	i	i	i	.	.	.	.	.	.
Cc1ccc(S(=O)(=O)N2CCC(=O)N(CCOC(=O)Nc3ccccc3C)CC2)cc1	i	i	i	i	i	.	.	.	.	.	.
CCOC(=O)/C(=C/c1ccc(N2CCC(c3ccccc3)=N2)cc1)C(C)=O	i	i	i	14*	i	582.5%*	i	51.0%*	i	i	43.0%*
Cc1ccc(S(=O)(=O)NCCNC(=O)c2ccc(C)nc2)cc1	-6.32*	i	i	i	i	i	i	i	i	i	.
CCc1ccc2oc(C(=O)NCCc3ccc(S(N)(=O)=O)cc3)cc(=O)c2c1	i	i	i	i	i	.	.	.	.	.	.
COc1ccc(S(=O)(=O)N2CCC(N3CCN(Cc4ccccc4)CC3)CC2)cc1	-5.31*	i	i	i	i	134.0%*	i	18.0%*	32.5%*	43.5%*	.
O=C(NCc1cccs1)C(=O)NCC(c1ccco1)N1CCN(c2ccccc2F)CC1 (stereo not given)	i	i	i	i	i	.	.	.	.	.	.
CN(C)CCOC(C1CCCCC1)C1CCCCC1	-5.53*	i	i	i	i	229.5%*	i	52.5%*	50.5%*	39.0%*	.
COc1cc(CC(=O)OCC(=O)N2CC(=O)Nc3ccccc32)cc(OC)c1OC	i	i	i	i	i	.	.	.	.	.	.
COc1ccccc1-c1ccc(/C=C2\C=CC(=O)O2)o1	i	i	i	30.9*	i	706.0%*	i	204.0%*	i	i	121.0%*
O=[N+]([O-])c1cccc(CNC2CCCCCC2)c1	i	i	i	i	i	.	.	.	.	.	.
O=S(=O)(Nc1nc2ccccc2nc1Nc1ccc(N2CCOCC2)cc1)c1cc(Cl)ccc1Cl	-6.7*	i	i	i	i	.	.	.	.	i	i	TRPC4 sel inh 2=78.0%*;TRPC4 spec=-10.4%*;HEK293 MPD ctr 2-1=i;HEK293 MPD ctr-1=-241.0%*
O=[N+]([O-])c1ccc(C[n+]2cccc3c4ccccc4ccc32)cc1	-6.01*	i	i	i	i	-434.0%*	i	-61.0%*	64.5%*	51.0%*	i
COC(=O)/C(C#N)=C\c1c(OC)[nH]c2ccccc12	i	i	i	i	i	.	.	.	.	.	.
O=c1c2c3c(sc2nc(N2CCNCC2)n1-c1cccc(Cl)c1)CCCCC3	-7.18*	i	i	i	i	.	.	.	.	59.6%*	i	TRPC4 sel inh 2=60.5%*;TRPC4 spec=i;HEK293 MPD ctr 2-1=i;HEK293 MPD ctr-1=i
O=[N+]([O-])c1cc(S(=O)(=O)Nc2ccccc2)ccc1N1CCN(c2ccc(O)cc2)CC1	i	i	i	i	i	.	.	.	.	.	.
CCc1nn2c(=O)cc(COc3ccc(/C=C4\C(=N)N5N=C(C)SC5=NC4=O)cc3)nc2s1	i	i	i	13.2*	i	228.0%*	i	40.5%*	i	i	88.0%*
C/C(N)=C(/C#N)C(=O)COC(=O)C(NS(=O)(=O)c1ccc(Cl)cc1)C(C)O (stereo not given)	-5.43*	i	i	i	i	i	i	i	i	i	i
N=c1c2ccccc2nc2n1CCCCCCCCCCC2	-7.61*	i	i	i	i	.	.	.	.	i	.	TRPC4 sel inh 2=50.0%*;TRPC4 spec=17.1%*;HEK293 MPD ctr 2-1=253.5%*;HEK293 MPD ctr-1=18.3%*
COc1ccc(C2CC(C)(c3ccc(OC)cc3OC)Nc3ccccc3N2)c(OC)c1 (stereo not given)	i	i	i	i	i	.	.	.	.	.	.
CC1CCN(S(=O)(=O)c2ccc3c(c2)N(C)C(=O)CC(=O)N3C)CC1	i	i	i	i	i	.	.	.	.	.	.
CN(C)CCCN1C(=O)c2cccc3c(Br)ccc(c23)C1=O	-9.6*	i	i	i	i	i	87.0%*	-31.5%*	80.5%*	80.5%*	i
CCN1CCN(c2ccc(S(=O)(=O)N3CCCCC3)cc2NC(=O)c2ccc([N+](=O)[O-])o2)CC1	-7.5*	i	i	i	i	-130.5%*	i	-29.5%*	53.5%*	i	i
